Where “and” joins values, the source holds several entries; their conditions need not be identical. Equal values may be shown once.
System: U2OS
Test: Multiplex assay against U2OS
Type: toxicity, cell-based
Details: human
Procedure, shortened: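 Live cells carried four stains from seeding: Hoechst33342, BioTracker Green Microtubule Cytoskeleton Dye, MitoTracker Red and Annexin V Alexa Fluor 680. They were imaged on a CQ1 microscope at 37°C and 5% CO2 after compound addition. Using CellPathfinder machine-learning gating, cells were split into Hoechst high-intensity objects or normal cells, normal cells into healthy, pyknosed or fragmented nuclei, and pyknosed cells into mitotic or apoptotic; tubulin, mitochondrial-mass and membrane-permeability phenotypes are per cents of healthy-nucleus cells.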

[1] = 12 h, 1 µM, compound concentration 1 uM, replicate 1
[2] = 12 h, 1 µM, compound concentration 1 uM, replicate 2
[3] = 12 h, 10 µM, compound concentration 10 uM, replicate 1
[4] = 12 h, 10 µM, compound concentration 10 uM, replicate 2
[5] = 24 h, 1 µM, compound concentration 1 uM, replicate 1
[6] = 24 h, 1 µM, compound concentration 1 uM, replicate 2
[7] = 24 h, 10 µM, compound concentration 10 uM, replicate 1
[8] = 24 h, 10 µM, compound concentration 10 uM, replicate 2

For `CCn1cc(-c2ccnc3[nH]c(-c4cccc(CN(C)C)c4)cc23)c(-c2ccc(NC(=O)N(C)C)cc2)n1` [GSK-1070916], the “Population Apoptotic (%)” value [1] was 25%, the “Population Fragmented Nuclei (%)” value [1] was 4% and the “Population Healthy Nuclei (%)” value [1] was 91%. For the same compound, the “Population Hoechst High Intensity Objects (%)” value [1] was 2%, the “Population Membrane Permeable-Phenotype (%)” value [1] was 28% and the “Population Mitochondria Different-Phenotype (%)” value [1] was 17%. For the same compound, the “Population Mitotic Cells (%)” value [1] was 75%, the “Population Normal (%)” value [1] was 97% and the “Population Pyknosed Nuclei (%)” value [1] was 3%. The “Population Tubulin-Different-Phenotype (%)” value [1] was 24%, the “Total Cell Count” value [1] was 141 and the “Population Apoptotic (%)” value [2] was 100%. For the same compound, the “Population Fragmented Nuclei (%)” value [2] was 12%, the “Population Healthy Nuclei (%)” value [2] was 86% and the “Population Hoechst High Intensity Objects (%)” value [2] was 14%. For the same compound, the “Population Membrane Permeable-Phenotype (%)” value [2] was 30%, the “Population Mitochondria Different-Phenotype (%)” value [2] was 35% and the “Population Mitotic Cells (%)” value [2] was 0%. For the same compound, the “Population Normal (%)” value [2] was 85%, the “Population Pyknosed Nuclei (%)” value [2] was 1% and the “Population Tubulin-Different-Phenotype (%)” value [2] was 26%. The “Total Cell Count” value [2] was 97, the “Population Apoptotic (%)” value [3] was 50% and the “Population Fragmented Nuclei (%)” value [3] was 12%. The “Population Healthy Nuclei (%)” value [3] was 62%, the “Population Hoechst High Intensity Objects (%)” value [3] was 9% and the “Population Membrane Permeable-Phenotype (%)” value [3] was 32%. The “Population Mitochondria Different-Phenotype (%)” value [3] was 44%, the “Population Mitotic Cells (%)” value [3] was 49% and the “Population Normal (%)” value [3] was 90%. For the same compound, the “Population Pyknosed Nuclei (%)” value [3] was 24%, the “Population Tubulin-Different-Phenotype (%)” value [3] was 99% and the “Total Cell Count” value [3] was 207. For the same compound, the “Population Apoptotic (%)” value [4] was 48%, the “Population Fragmented Nuclei (%)” value [4] was 24% and the “Population Healthy Nuclei (%)” value [4] was 48%. For the same compound, the “Population Hoechst High Intensity Objects (%)” value [4] was 16%, the “Population Membrane Permeable-Phenotype (%)” value [4] was 37% and the “Population Mitochondria Different-Phenotype (%)” value [4] was 67%. The “Population Mitotic Cells (%)” value [4] was 51%, the “Population Normal (%)” value [4] was 83% and the “Population Pyknosed Nuclei (%)” value [4] was 27%. For the same compound, the “Population Tubulin-Different-Phenotype (%)” value [4] was 100%, the “Total Cell Count” value [4] was 76 and the “Population Apoptotic (%)” value [5] was 38%. For the same compound, the “Population Fragmented Nuclei (%)” value [5] was 6%, the “Population Healthy Nuclei (%)” value [5] was 81% and the “Population Hoechst High Intensity Objects (%)” value [5] was 2%. For the same compound, the “Population Membrane Permeable-Phenotype (%)” value [5] was 15%, the “Population Mitochondria Different-Phenotype (%)” value [5] was 27% and the “Population Mitotic Cells (%)” value [5] was 61%. For the same compound, the “Population Normal (%)” value [5] was 97%, the “Population Pyknosed Nuclei (%)” value [5] was 12% and the “Population Tubulin-Different-Phenotype (%)” value [5] was 15%. The “Total Cell Count” value [5] was 141, the “Population Apoptotic (%)” value [6] was 40% and the “Population Fragmented Nuclei (%)” value [6] was 8%. For the same compound, the “Population Healthy Nuclei (%)” value [6] was 83%, the “Population Hoechst High Intensity Objects (%)” value [6] was 18% and the “Population Membrane Permeable-Phenotype (%)” value [6] was 22%. For the same compound, the “Population Mitochondria Different-Phenotype (%)” value [6] was 63%, the “Population Mitotic Cells (%)” value [6] was 60% and the “Population Normal (%)” value [6] was 81%. The “Population Pyknosed Nuclei (%)” value [6] was 8%, the “Population Tubulin-Different-Phenotype (%)” value [6] was 18% and the “Total Cell Count” value [6] was 92. For the same compound, the “Population Apoptotic (%)” value [7] was 65%, the “Population Fragmented Nuclei (%)” value [7] was 13% and the “Population Healthy Nuclei (%)” value [7] was 45%. For the same compound, the “Population Hoechst High Intensity Objects (%)” value [7] was 16%, the “Population Membrane Permeable-Phenotype (%)” value [7] was 50% and the “Population Mitochondria Different-Phenotype (%)” value [7] was 85%. For the same compound, the “Population Mitotic Cells (%)” value [7] was 34%, the “Population Normal (%)” value [7] was 83% and the “Population Pyknosed Nuclei (%)” value [7] was 40%. For the same compound, the “Population Tubulin-Different-Phenotype (%)” value [7] was 98%, the “Total Cell Count” value [7] was 216 and the “Population Apoptotic (%)” value [8] was 64%. The “Population Fragmented Nuclei (%)” value [8] was 17%, the “Population Healthy Nuclei (%)” value [8] was 36% and the “Population Hoechst High Intensity Objects (%)” value [8] was 18%. The “Population Membrane Permeable-Phenotype (%)” value [8] was 63%, the “Population Mitochondria Different-Phenotype (%)” value [8] was 87% and the “Population Mitotic Cells (%)” value [8] was 35%. For the same compound, the “Population Normal (%)” value [8] was 81%, the “Population Pyknosed Nuclei (%)” value [8] was 45% and the “Population Tubulin-Different-Phenotype (%)” value [8] was 100%. The “Total Cell Count” value [8] was 72.

`C[C@H]1Oc2cc(cnc2N)-c2c(nn(C)c2C#N)CN(C)C(=O)c2ccc(F)cc21` [LORLATINIB] was tested, and the “Population Apoptotic (%)” value [1] was 53% and 37%, the “Population Healthy Nuclei (%)” value [1] was 88% and 89% and the “Population Hoechst High Intensity Objects (%)” value [1] was 2% and 3%. For the same compound, the “Population Membrane Permeable-Phenotype (%)” value [1] was 14%, the “Population Mitochondria Different-Phenotype (%)” value [1] was 20% and 32% and the “Population Mitotic Cells (%)” value [1] was 46% and 62%. The “Population Normal (%)” value [1] was 97% and 96%, the “Population Pyknosed Nuclei (%)” value [1] was 6% and 4% and the “Population Tubulin-Different-Phenotype (%)” value [1] was 15% and 22%. The “Total Cell Count” value [1] was 195 and 218, the “Population Apoptotic (%)” value [2] was 25% and 0% and the “Population Healthy Nuclei (%)” value [2] was 84% and 77%. For the same compound, the “Population Hoechst High Intensity Objects (%)” value [2] was 11% and 9%, the “Population Membrane Permeable-Phenotype (%)” value [2] was 15% and 8% and the “Population Mitochondria Different-Phenotype (%)” value [2] was 35% and 38%. For the same compound, the “Population Mitotic Cells (%)” value [2] was 75% and 100%, the “Population Normal (%)” value [2] was 88% and 90% and the “Population Pyknosed Nuclei (%)” value [2] was 10% and 2%. The “Population Tubulin-Different-Phenotype (%)” value [2] was 26% and 35%, the “Total Cell Count” value [2] was 129 and 122 and the “Population Apoptotic (%)” value [5] was 57% and 38%. For the same compound, the “Population Fragmented Nuclei (%)” value [5] was 6% and 5%, the “Population Healthy Nuclei (%)” value [5] was 86% and 87% and the “Population Hoechst High Intensity Objects (%)” value [5] was 2%. For the same compound, the “Population Membrane Permeable-Phenotype (%)” value [5] was 11% and 7%, the “Population Mitochondria Different-Phenotype (%)” value [5] was 22% and 25% and the “Population Mitotic Cells (%)” value [5] was 42% and 61%. For the same compound, the “Population Normal (%)” value [5] was 97%, the “Population Pyknosed Nuclei (%)” value [5] was 6% and 7% and the “Population Tubulin-Different-Phenotype (%)” value [5] was 16% and 28%. The “Total Cell Count” value [5] was 254 and 277, the “Population Apoptotic (%)” value [6] was 55% and 21% and the “Population Fragmented Nuclei (%)” value [6] was 9% and 18%. For the same compound, the “Population Healthy Nuclei (%)” value [6] was 81% and 70%, the “Population Hoechst High Intensity Objects (%)” value [6] was 9% and 6% and the “Population Membrane Permeable-Phenotype (%)” value [6] was 14% and 8%. The “Population Mitochondria Different-Phenotype (%)” value [6] was 33% and 41%, the “Population Mitotic Cells (%)” value [6] was 44% and 78% and the “Population Normal (%)” value [6] was 90% and 93%. The “Population Pyknosed Nuclei (%)” value [6] was 8% and 10%, the “Population Tubulin-Different-Phenotype (%)” value [6] was 31% and the “Total Cell Count” value [6] was 140 and 145.

From ChEMBL document CHEMBL4689842, “EUbOPEN Chemogenomics Library wave 1” (2021)
